{
  "source": "ChEMBL document CHEMBL5661979",
  "about": "“Pharmacological inhibition of BMK1 suppresses tumor growth through promyelocytic leukemia protein” (Cancer Cell, 2010)",
  "format_in_all_cases": "subcellular",
  "key": {"[1]": {"biological_target": "Ephrin type-B receptor 4 (Homo sapiens) (UniProt P54760)", "sequence (P54760 whole entry)": "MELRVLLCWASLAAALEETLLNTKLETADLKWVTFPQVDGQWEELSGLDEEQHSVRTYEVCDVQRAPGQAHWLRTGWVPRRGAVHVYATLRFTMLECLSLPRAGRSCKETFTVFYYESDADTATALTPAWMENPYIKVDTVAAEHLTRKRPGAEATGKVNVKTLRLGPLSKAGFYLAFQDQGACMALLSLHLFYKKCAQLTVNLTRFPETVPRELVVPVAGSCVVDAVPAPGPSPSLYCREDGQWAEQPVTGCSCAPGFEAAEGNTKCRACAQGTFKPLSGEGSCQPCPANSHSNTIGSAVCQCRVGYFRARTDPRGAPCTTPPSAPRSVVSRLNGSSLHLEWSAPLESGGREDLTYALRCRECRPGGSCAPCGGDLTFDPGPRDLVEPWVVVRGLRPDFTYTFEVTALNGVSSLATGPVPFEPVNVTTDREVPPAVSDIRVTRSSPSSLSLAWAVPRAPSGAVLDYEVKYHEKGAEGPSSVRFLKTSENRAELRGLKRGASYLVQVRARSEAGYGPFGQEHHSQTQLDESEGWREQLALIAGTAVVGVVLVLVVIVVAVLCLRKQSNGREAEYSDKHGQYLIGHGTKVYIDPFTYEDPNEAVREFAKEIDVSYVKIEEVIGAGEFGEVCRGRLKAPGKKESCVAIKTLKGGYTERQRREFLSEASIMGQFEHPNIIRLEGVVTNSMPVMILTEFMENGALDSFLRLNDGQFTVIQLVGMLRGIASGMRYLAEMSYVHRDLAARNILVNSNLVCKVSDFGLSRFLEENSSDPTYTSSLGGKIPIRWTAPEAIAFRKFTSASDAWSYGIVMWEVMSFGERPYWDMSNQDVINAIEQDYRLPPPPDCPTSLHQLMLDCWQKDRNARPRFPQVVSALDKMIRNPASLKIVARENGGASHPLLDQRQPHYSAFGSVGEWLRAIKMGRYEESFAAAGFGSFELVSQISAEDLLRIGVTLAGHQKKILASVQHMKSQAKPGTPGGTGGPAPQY", "experiment": "Inhibition of EphB4 in human HeLa cells lysate at 10 uM pre incubated for 15 mins followed by ATP acyl phosphate probe addition and measured after 10 mins by LC-MS/MS analysis relative to control", "conditions": "time 25.0 min"}, "[2]": {"biological_target": "Serine/threonine-protein kinase Nek7 (Homo sapiens, UniProt Q8TDX7)", "experiment": "Inhibition of NEK7 in human HeLa cells lysate at 2 uM pre incubated for 15 mins followed by ADP acyl phosphate probe addition and measured after 10 mins by LC-MS/MS analysis relative to control", "conditions": "time 25.0 min"}, "[3]": {"biological_target": "T1, Serine/threonine-protein kinase D3 (Homo sapiens) (UniProt O94806)", "T1 sequence (whole entry)": "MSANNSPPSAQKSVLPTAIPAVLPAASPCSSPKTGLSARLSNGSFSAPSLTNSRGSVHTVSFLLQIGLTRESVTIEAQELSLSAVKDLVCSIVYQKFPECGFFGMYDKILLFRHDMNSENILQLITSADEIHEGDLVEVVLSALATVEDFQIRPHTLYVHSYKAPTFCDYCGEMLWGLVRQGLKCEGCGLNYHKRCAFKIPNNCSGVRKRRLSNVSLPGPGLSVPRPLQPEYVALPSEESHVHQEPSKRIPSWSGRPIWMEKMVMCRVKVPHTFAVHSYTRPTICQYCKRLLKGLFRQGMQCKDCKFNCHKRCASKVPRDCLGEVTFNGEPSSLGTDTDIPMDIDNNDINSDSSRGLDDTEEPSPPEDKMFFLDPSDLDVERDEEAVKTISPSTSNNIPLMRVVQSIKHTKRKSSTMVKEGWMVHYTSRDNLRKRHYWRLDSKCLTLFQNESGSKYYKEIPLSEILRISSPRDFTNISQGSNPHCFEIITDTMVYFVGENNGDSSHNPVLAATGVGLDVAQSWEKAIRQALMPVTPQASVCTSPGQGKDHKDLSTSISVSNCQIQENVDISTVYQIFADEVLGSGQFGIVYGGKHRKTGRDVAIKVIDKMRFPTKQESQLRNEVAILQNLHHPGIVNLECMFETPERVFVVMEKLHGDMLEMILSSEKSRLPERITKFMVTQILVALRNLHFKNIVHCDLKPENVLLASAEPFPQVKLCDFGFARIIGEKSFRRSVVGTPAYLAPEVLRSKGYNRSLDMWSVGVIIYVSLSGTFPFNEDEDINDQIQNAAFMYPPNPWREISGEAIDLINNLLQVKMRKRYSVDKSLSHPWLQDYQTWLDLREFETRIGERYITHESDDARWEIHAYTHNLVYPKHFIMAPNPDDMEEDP", "experiment": "Inhibition of PKD3 in human HeLa cells lysate at 2 uM pre incubated for 15 mins followed by ADP acyl phosphate probe addition and measured after 10 mins by LC-MS/MS analysis relative to control", "conditions": "time 25.0 min"}, "[4]": {"biological_target": "Dual specificity mitogen-activated protein kinase kinase 4 (Homo sapiens, UniProt P45985)", "sequence (P45985 whole entry)": "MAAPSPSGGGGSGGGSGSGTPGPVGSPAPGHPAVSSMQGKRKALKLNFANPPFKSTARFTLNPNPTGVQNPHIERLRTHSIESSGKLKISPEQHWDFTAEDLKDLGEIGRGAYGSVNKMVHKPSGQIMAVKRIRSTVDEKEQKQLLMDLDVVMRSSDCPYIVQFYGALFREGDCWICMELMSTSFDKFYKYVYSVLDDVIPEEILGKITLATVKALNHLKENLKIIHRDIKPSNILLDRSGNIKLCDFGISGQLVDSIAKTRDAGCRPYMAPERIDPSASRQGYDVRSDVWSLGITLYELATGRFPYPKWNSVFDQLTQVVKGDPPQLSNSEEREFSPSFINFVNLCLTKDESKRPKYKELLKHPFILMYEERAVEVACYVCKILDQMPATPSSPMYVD", "experiment": "Inhibition of MAP2K4 in human HeLa cells lysate pre incubated for 15 mins followed by ATP acyl phosphate probe addition and measured after 10 mins by LC-MS/MS analysis"}, "[5]": {"biological_target": "T2, Ribosomal protein S6 kinase alpha-1 (Homo sapiens, UniProt Q15418)", "T2 sequence (Q15418 whole entry, the tested form may be a part)": "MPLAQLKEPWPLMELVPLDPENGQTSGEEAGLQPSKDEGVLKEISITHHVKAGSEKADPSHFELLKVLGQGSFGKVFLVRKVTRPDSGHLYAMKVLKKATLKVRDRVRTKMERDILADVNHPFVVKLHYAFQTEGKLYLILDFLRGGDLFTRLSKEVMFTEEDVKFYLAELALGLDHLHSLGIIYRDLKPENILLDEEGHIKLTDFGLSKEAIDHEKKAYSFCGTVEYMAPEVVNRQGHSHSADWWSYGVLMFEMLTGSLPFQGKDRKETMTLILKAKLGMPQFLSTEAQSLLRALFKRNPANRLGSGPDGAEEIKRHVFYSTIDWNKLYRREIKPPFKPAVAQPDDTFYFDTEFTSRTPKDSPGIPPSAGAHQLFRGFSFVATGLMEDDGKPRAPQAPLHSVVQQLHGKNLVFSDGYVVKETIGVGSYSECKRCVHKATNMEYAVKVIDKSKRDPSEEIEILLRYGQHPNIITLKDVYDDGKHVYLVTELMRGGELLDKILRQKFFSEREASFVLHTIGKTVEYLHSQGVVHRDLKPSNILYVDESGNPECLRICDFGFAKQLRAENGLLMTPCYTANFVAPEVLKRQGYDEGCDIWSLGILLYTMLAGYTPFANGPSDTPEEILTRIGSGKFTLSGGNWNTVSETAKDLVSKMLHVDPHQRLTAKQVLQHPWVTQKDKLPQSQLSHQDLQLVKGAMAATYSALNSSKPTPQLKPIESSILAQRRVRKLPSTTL", "experiment": "Inhibition of RSK1 domain 2 K1 site in human HeLa cells lysate pre incubated for 15 mins followed by ADP acyl phosphate probe addition and measured after 10 mins by LC-MS/MS analysis"}, "[6]": {"biological_target": "Ribosomal protein S6 kinase alpha-3 (Homo sapiens, UniProt P51812)", "experiment": "Inhibition of RSK2 domain 1 active form in human HeLa cells lysate at 10 uM pre incubated for 15 mins followed by ATP acyl phosphate probe addition and measured after 10 mins by LC-MS/MS analysis relative to control", "conditions": "time 25.0 min"}, "[7]": {"biological_target": "Glycogen synthase kinase-3 beta (Homo sapiens, UniProt P49841)", "sequence (P49841 whole entry, canonical isoform)": "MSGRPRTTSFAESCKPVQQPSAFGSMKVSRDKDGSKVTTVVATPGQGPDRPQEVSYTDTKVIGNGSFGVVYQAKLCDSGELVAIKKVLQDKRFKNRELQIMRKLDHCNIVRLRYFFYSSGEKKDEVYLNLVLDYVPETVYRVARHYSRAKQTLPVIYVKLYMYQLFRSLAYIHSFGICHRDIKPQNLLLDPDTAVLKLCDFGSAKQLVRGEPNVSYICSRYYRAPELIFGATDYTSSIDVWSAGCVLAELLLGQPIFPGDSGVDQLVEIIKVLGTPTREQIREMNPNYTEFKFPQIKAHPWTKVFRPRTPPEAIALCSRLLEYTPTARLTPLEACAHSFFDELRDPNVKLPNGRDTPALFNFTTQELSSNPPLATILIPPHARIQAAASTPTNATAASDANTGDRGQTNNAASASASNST", "experiment": "Inhibition of GSK3B isoform 2 in human HeLa cells lysate pre incubated for 15 mins followed by ADP acyl phosphate probe addition and measured after 10 mins by LC-MS/MS analysis"}, "[8]": {"biological_target": "Tyrosine-protein kinase JAK1 (Homo sapiens, UniProt P23458)", "sequence (P23458 whole entry, the tested form may be a part)": "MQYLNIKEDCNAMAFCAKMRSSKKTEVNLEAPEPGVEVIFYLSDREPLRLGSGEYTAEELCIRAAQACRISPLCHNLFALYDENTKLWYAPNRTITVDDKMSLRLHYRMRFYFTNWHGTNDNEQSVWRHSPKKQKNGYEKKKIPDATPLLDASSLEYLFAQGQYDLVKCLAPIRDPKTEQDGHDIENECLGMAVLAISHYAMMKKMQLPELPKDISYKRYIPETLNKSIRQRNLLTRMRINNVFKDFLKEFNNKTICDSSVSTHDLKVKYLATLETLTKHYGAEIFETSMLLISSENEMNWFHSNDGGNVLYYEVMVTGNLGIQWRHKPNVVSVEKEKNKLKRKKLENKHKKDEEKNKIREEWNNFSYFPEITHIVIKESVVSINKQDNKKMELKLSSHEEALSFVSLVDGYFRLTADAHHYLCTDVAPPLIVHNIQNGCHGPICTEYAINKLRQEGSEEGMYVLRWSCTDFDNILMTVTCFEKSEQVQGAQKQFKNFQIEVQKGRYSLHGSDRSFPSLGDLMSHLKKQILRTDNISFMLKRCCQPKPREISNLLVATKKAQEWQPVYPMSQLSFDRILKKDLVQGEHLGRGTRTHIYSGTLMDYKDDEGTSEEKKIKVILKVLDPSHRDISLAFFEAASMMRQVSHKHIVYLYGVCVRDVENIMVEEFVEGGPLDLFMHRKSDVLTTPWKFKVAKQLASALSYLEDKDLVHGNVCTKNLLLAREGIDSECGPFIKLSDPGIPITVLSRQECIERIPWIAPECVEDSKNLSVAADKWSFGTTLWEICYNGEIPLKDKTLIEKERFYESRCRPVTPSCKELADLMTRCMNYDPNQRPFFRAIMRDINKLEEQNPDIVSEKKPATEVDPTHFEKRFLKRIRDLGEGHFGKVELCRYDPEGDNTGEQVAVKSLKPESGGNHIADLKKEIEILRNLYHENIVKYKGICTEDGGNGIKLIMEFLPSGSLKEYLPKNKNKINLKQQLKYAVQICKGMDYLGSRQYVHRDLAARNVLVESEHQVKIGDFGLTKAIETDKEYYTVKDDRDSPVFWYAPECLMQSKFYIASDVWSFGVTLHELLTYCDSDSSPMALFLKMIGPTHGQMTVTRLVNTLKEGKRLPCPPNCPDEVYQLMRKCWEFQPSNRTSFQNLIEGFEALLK", "experiment": "Inhibition of JAK1 domain 2 in human HeLa cells lysate pre incubated for 15 mins followed by ATP acyl phosphate probe addition and measured after 10 mins by LC-MS/MS analysis"}, "[9]": {"biological_target": "Serine/threonine-protein kinase Nek9 (Homo sapiens, UniProt Q8TD19)", "sequence (Q8TD19 whole entry)": "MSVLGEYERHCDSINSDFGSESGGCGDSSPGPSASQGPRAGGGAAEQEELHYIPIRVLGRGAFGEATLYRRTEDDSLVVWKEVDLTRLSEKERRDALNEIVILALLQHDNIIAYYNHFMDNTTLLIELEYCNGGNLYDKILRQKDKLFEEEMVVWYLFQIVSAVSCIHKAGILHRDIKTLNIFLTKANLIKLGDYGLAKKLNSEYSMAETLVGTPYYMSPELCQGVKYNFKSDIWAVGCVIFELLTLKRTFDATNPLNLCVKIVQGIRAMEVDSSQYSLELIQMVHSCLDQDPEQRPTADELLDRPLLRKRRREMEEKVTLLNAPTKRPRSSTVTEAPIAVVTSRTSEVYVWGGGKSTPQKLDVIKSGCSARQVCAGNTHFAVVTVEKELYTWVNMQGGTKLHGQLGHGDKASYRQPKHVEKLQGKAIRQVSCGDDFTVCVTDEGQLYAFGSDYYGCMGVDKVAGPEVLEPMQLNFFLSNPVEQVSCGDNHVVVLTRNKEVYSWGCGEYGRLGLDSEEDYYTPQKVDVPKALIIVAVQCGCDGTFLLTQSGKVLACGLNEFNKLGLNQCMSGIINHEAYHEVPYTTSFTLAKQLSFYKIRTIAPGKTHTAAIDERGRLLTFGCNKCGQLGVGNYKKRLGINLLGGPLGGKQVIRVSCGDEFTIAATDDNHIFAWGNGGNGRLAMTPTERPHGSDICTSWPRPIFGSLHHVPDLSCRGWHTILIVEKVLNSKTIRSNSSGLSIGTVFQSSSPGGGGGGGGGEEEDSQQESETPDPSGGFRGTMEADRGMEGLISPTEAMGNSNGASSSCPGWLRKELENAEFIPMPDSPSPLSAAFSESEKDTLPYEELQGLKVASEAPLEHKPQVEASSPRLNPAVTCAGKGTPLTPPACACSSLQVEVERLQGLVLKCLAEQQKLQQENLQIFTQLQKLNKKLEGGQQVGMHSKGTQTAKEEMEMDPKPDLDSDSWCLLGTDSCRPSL", "experiment": "Inhibition of NEK9 in human HeLa cells lysate pre incubated for 15 mins followed by ADP acyl phosphate probe addition and measured after 10 mins by LC-MS/MS analysis"}, "[10]": {"biological_target": "T2, Ribosomal protein S6 kinase alpha-1", "experiment": "Inhibition of RSK1 domain 2 K1 site in human HeLa cells lysate at 50 uM pre incubated for 15 mins followed by ADP acyl phosphate probe addition and measured after 10 mins by LC-MS/MS analysis relative to control", "conditions": "time 25.0 min"}, "[11]": {"biological_target": "Cyclin-dependent kinase 8/19 (Homo sapiens, UniProt P49336+Q9BWU1)", "experiment": "Inhibition of CDK8/CDK11 in human HeLa cells lysate pre incubated for 15 mins followed by ATP acyl phosphate probe addition and measured after 10 mins by LC-MS/MS analysis", "procedure,_shortened": "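KiNativ profiling in HeLa lysate (5 mg/mL total protein). Lysate incubated 15 min with inhibitor at 50, 10, 2, 0.8 or 0 μM. ATP or ADP acylphosphate probe then added (5 μM final) and reacted 10 min. Reaction stopped with urea and analysed by targeted MS, using up to four fragment ions per kinase peptide-probe conjugate. % inhibition taken against untreated lysate. Run in duplicate.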"}, "[12]": {"biological_target": "Mitogen-activated protein kinase 3 (Homo sapiens, UniProt P27361)", "sequence (P27361 whole entry)": "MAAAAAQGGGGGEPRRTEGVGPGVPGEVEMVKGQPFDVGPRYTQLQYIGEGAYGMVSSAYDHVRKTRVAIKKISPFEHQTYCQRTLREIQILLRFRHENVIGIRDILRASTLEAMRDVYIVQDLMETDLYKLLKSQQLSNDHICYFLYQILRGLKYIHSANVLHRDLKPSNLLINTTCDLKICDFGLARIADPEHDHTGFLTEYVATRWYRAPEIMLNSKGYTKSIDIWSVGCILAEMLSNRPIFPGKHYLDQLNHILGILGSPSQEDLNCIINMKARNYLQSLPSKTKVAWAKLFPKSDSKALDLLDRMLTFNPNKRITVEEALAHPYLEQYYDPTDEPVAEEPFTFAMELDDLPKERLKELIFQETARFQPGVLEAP", "experiment": "Inhibition of ERK1 in human HeLa cells lysate pre incubated for 15 mins followed by ADP acyl phosphate probe addition and measured after 10 mins by LC-MS/MS analysis"}, "[13]": {"biological_target": "T3, Serine/threonine-protein kinase ULK3 (Homo sapiens) (UniProt Q6PHR2)", "T3 sequence (whole entry)": "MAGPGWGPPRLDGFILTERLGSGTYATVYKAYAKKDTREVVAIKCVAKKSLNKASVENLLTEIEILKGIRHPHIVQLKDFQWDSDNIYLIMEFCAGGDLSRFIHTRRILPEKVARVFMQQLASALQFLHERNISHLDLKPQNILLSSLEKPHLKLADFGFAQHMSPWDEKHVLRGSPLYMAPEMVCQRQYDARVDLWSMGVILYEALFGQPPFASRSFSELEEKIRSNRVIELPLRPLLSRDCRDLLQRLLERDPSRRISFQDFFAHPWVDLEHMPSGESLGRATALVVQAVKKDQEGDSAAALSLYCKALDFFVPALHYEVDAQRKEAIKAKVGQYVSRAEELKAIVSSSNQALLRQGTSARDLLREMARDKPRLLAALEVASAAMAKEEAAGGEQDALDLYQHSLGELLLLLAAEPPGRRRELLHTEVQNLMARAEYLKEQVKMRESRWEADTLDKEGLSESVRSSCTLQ", "experiment": "Inhibition of ULK3 in human HeLa cells lysate at 50 uM pre incubated for 15 mins followed by ADP acyl phosphate probe addition and measured after 10 mins by LC-MS/MS analysis relative to control", "conditions": "time 25.0 min"}},
  "data": [
    {"molecule": "CCOc1cc(N2CCC(O)CC2)ccc1Nc1ncc2c(n1)N(C)c1ccccc1C(=O)N2C", "values": [
      {"measurement": "inhibition", "setting": "[1]", "value": -7.1, "unit": "%"},
      {"measurement": "inhibition", "setting": "[2]", "value": 14.2, "unit": "%"},
      {"measurement": "inhibition", "setting": "[3]", "value": 5.5, "unit": "%"},
      {"measurement": "IC50", "setting": "[4]", "value": "> 50", "unit": "µM"},
      {"measurement": "IC50", "setting": "[5]", "value": 29, "unit": "µM"},
      {"measurement": "inhibition", "setting": "[6]", "value": -6.5, "unit": "%"},
      {"measurement": "IC50", "setting": "[7]", "value": "> 50", "unit": "µM"},
      {"measurement": "IC50", "setting": "[8]", "value": "> 50", "unit": "µM"},
      {"measurement": "IC50", "setting": "[9]", "value": "> 50", "unit": "µM"},
      {"measurement": "inhibition", "setting": "[10]", "value": 63.8, "unit": "%"},
      {"measurement": "IC50", "setting": "[11]", "value": "> 50", "unit": "µM"},
      {"measurement": "IC50", "setting": "[12]", "value": "> 50", "unit": "µM"},
      {"measurement": "inhibition", "setting": "[13]", "value": 19.4, "unit": "%"}
    ]}
  ]
}
